Legend:
[1] = biological target: Lysophosphatidic acid receptor 1 (Homo sapiens, UniProt Q92633); test: Antagonist activity at human recombinant LPA1 receptor expressed in CHOK1 cells assessed as inhibition of lysophosphatidic acid-induced intracellular calcium influx; type: functional, cell-based, CHO-K1
Method in brief: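 LPA1-transfected CHO-K1 cells grown in aMEM/F12 with 400 µg/ml Zeocin and 7% FBS. Loaded with Fluo-3 AM in 20 mM Hepes/HBSS/2.5 mM probenecid, 1 h, 37 °C. Washed, resuspended with 0.1% BSA, 24,000 cells/well. FLIPR fluorescence (ex 488/em 540 nm) read before and after compound addition, with or without 1 µM LPA. IC50 is the mean of at least two runs.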

[2] = biological target: Lysophosphatidic acid receptor 1 (Rattus norvegicus, UniProt P61794); test: Antagonist activity at LPA1 receptor in rat hepatic stellate cells assessed as inhibition of lysophosphatidic acid-induced intracellular calcium influx; type: functional, cell-based
Method in brief: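 Stellate cells isolated from male Wistar rat liver, seeded overnight at 24,000 cells/well. Loaded with 4 µM Fluo-3 AM in buffer (0.1% BSA, 20 mM Hepes, HBSS, 2.5 mM probenecid), 37 °C, 1 h, then FLIPR Ca2+ read. Test substance added with LPA at 5 µM final. LPA without compound = 100%, no LPA = 0%. IC50 is the mean of at least two runs.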

Chain of Lysophosphatidic acid receptor 1 (Rattus norvegicus, UniProt P61794) (P61794 whole entry): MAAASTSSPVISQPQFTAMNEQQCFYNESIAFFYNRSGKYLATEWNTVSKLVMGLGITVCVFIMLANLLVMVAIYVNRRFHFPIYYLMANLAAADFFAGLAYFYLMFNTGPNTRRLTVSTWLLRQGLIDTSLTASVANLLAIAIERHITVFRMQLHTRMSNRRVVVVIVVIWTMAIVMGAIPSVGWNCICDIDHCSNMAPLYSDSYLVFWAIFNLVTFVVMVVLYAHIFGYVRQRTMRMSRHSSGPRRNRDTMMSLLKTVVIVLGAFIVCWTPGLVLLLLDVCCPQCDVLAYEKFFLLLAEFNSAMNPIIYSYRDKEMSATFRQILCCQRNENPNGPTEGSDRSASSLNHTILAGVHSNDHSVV
Chain of Lysophosphatidic acid receptor 1 (Homo sapiens, UniProt Q92633) (Q92633 whole entry): as the sequence (P61794 whole entry) above, with A4I, S8I, Q22P, Y40H, V61I, D193E, H194N, V269I, N331S, N335T counted along it

Row | Structure (SMILES) | IC50 [1] | IC50 [2]
1 | CC(OC(=O)Nc1conc1-c1ccc(CCSCC(=O)O)cc1)c1ccccc1Cl (centres undefined) | 0.13 µM | 0.1 µM
2 | Cc1noc(-c2ccc(CSCCC(=O)O)cc2)c1NC(=O)OC(C)c1ccccc1Cl (centres undefined) | 0.51 µM | 0.16 µM
3 | CC(OC(=O)Nc1conc1-c1ccc(CSCCS(=O)(=O)O)cc1)c1ccccc1Cl (centres undefined) | 0.43 µM | 0.074 µM
4 | CC(OC(=O)Nc1conc1-c1ccc(CSCCC(=O)O)cc1)c1ccccc1Cl (centres undefined) | 0.22 µM | 0.049 µM
5 | CC(OC(=O)Nc1conc1-c1ccc(CS(=O)(=O)CCC(=O)O)cc1)c1ccccc1Cl (centres undefined) | 0.28 µM | 0.11 µM
6 | CC(OC(=O)Nc1conc1-c1ccc(NC(=O)CCC(=O)O)cc1)c1ccccc1Cl (centres undefined) | 0.14 µM | 0.073 µM
7 | CC(OC(=O)Nc1conc1-c1ccc(CCCCC(=O)O)cc1)c1ccccc1Cl (centres undefined) | 0.2 µM | 0.072 µM
8 | CC(OC(=O)Nc1cnoc1-c1ccc(CSCCC(=O)O)cc1)c1ccccc1Cl (centres undefined) | 0.26 µM | 0.081 µM
9 | CC(OC(=O)Nc1conc1-c1ccc(CSCCC(=O)O)cc1)C1=C(Cl)CCC1 (centres undefined) | 0.13 µM | 0.029 µM
10 | CC(OC(=O)Nc1conc1-c1ccc(CCC(C)(C)CC(=O)O)cc1)c1ccccc1Cl (centres undefined) | 0.37 µM | 0.12 µM
11 | CC(OC(=O)Nc1ccccc1-c1ccc(CSCCC(=O)O)cc1)c1ccccc1Cl (centres undefined) | > 40 µM | > 20 µM
12 | CC(OC(=O)Nc1conc1-c1ccc(CSCCC(=O)O)cc1)C1=C(Cl)CCCC1 (centres undefined) | 0.17 µM | 0.056 µM
